ChEMBL document CHEMBL4257575, “Discovery of Novel Flavonoid Dimers To Reverse Multidrug Resistance Protein 1 (MRP1, ABCC1) Mediated Drug Resistance in Cancers Using a High Throughput Platform with "Click Chemistry"” (J Med Chem, 2018)

Target: Multidrug resistance-associated protein 1 (Homo sapiens, UniProt P33527)
Assay: Inhibition of MRP1 in human 2008/MRP1 cells assessed as potentiation of doxorubicin-induced cytotoxicity by measuring cell survival at 2 uM after 5 days by MTS assay relative to control
Type: cell-based
Conditions: 120 h
Procedure, shortened: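 2008/MRP1 cells (retroviral human MRP1 transfectant; RPMI 1640, 10% FBS) at 4,000 per well, with 100 nM doxorubicin plus crude, unpurified click products in DMSO: 2 µM in the primary screen, 1 µM in the secondary. Incubated 5 days at 37 °C. MTS/PMS added for 2 h at 37 °C, absorbance read at 490 nm. % survival is relative to wells without DOX or product. Run in triplicate, at least three experiments.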

Chain of Multidrug resistance-associated protein 1 (P33527 whole entry): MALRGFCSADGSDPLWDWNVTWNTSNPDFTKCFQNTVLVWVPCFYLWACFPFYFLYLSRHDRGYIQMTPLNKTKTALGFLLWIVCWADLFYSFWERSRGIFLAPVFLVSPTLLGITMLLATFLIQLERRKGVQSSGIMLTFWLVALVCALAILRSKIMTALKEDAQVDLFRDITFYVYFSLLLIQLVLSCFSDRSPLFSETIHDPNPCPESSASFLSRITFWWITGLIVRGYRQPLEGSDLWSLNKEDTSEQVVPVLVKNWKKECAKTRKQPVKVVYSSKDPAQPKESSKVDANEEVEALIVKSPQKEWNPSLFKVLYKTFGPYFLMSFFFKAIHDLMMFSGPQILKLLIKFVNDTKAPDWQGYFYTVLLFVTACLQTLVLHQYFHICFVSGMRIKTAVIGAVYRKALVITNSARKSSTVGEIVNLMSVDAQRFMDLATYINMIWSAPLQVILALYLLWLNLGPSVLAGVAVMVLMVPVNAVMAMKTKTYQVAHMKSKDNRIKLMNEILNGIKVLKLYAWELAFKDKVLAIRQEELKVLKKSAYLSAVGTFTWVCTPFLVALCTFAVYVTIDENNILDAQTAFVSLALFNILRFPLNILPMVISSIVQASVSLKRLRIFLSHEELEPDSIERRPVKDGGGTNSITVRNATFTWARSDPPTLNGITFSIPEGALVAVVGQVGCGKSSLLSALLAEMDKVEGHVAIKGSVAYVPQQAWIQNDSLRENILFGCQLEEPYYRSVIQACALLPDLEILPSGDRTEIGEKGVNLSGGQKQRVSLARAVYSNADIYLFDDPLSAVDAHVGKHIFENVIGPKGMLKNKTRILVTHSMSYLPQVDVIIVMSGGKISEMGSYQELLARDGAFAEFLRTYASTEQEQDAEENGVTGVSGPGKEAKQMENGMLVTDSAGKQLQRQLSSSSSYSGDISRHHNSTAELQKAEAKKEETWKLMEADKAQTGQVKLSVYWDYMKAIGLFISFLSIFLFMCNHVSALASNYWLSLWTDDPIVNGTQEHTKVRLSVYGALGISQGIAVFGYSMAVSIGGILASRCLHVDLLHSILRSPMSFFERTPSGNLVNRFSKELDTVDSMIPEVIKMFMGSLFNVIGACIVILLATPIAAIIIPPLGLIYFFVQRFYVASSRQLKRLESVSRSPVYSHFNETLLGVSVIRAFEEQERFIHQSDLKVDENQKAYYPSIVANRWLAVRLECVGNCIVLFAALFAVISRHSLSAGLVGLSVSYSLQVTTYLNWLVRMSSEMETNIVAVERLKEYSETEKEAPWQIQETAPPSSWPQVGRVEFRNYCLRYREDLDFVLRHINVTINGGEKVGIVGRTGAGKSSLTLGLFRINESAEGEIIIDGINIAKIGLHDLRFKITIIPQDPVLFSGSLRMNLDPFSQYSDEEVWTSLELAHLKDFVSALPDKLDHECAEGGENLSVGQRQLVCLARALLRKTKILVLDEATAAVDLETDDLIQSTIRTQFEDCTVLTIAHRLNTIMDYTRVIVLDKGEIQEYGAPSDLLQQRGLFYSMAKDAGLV

Row | SMILES | Survival [%]
1 | O=c1c(OCc2ccccc2)c(-c2ccc(OCCOCCn3cc(-c4ccc(-c5cn(CCOCCOc6ccc(-c7oc8ccccc8c(=O)c7OCc7ccccc7)cc6)nn5)cc4)nn3)cc2)oc2ccccc12 | 82
2 | O=c1cc(-c2ccc(OCCOCCn3cc(CN4CCN(Cc5cn(CCOCCOc6ccc(-c7cc(=O)c8cc(F)ccc8o7)cc6)nn5)CC4)nn3)cc2)oc2ccc(F)cc12 | 86
3 | O=c1cc(-c2ccc(OCCCc3cn(CCOc4cccc5c(=O)cc(-c6ccccc6)oc45)nn3)cc2)oc2ccccc12 | 69
4 | COc1cccc(COc2c(-c3ccc(OCCOCCn4cc(CCCCOc5ccc(/C=C/C(=O)c6ccc(F)cc6O)cc5)nn4)cc3)oc3ccccc3c2=O)c1 | 75
5 | O=c1[nH]c(-c2ccc(OCCCc3cn(CCOCCOCCOc4ccc(-c5cc(=O)c6ccccc6o5)cc4)nn3)cc2)nc2ccccc12 | 76
6 | C#CCCCOc1ccc(-c2cc(=O)c3cc(F)ccc3o2)cc1 | 81
7 | O=c1c(OCc2ccccc2)c(-c2ccc(OCCOCCOCCn3cc(-c4ccc(-c5cn(CCOCCOCCOc6ccc(-c7oc8ccccc8c(=O)c7OCc7ccccc7)cc6)nn5)cc4)nn3)cc2)oc2ccccc12 | 86
8 | O=c1c(OCc2ccccc2)c(-c2cccc(OCCOCCn3cc(-c4cccc(-c5cn(CCOCCOc6cccc(-c7oc8ccccc8c(=O)c7OCc7ccccc7)c6)nn5)c4)nn3)c2)oc2ccccc12 | 89
9 | Cc1ccc(O)c(C(=O)/C=C/c2ccc(OCCCCc3cn(CCOCCOc4ccc(-c5cc(=O)c6ccccc6o5)cc4)nn3)cc2)c1 | 60
10 | O=c1cc(-c2ccccc2)oc2cc(OCCOCCn3cc(CNc4ccccc4)nn3)ccc12 | 88
11 | COc1cccc(COc2c(-c3ccc(OCCOCCn4cc(CCCOc5ccc(-c6nc7ccccc7c(=O)[nH]6)cc5)nn4)cc3)oc3ccccc3c2=O)c1 | 67
12 | O=c1cc(-c2ccccc2)oc2cc(OCCOCCn3cc(-c4cccc(-c5cn(CCOCCOc6ccc7oc(-c8ccccc8)cc(=O)c7c6)nn5)c4)nn3)ccc12 | 76
13 | COCOc1cc(OCc2ccccc2)c2c(=O)cc(-c3ccc(OCCCc4cn(CCOCCOCCOc5ccc(-c6cc(=O)c7cc(C)ccc7o6)cc5)nn4)cc3)oc2c1 | 53
14 | CCc1ccc(O)c(C(=O)/C=C/c2ccc(OCCCCc3cn(CCOCCOCCOc4ccc(-c5cc(=O)c6cc(F)ccc6o5)cc4)nn3)cc2)c1 | 67
15 | O=c1cc(-c2ccc(OCCOCCOCCn3cc(CN4CCN(Cc5cn(CCOCCOCCOc6ccc(-c7cc(=O)c8cc(F)ccc8o7)cc6)nn5)CC4)nn3)cc2)oc2ccc(F)cc12 | 85
16 | COc1cccc(COc2c(-c3ccc(OCCCCc4cn(CCOCCOc5ccc(-c6cc(=O)c7cc(F)ccc7o6)cc5)nn4)cc3)oc3ccccc3c2=O)c1 | 65
17 | O=c1cc(-c2ccccc2)oc2cc(OCCOCCOCCn3cc(-c4ccc(-c5cn(CCOCCOCCOc6ccc7c(=O)cc(-c8ccccc8)oc7c6)nn5)cc4)nn3)ccc12 | 88
18 | Cc1ccc2oc(-c3ccc(OCCOCCOCCn4cc(COCCOc5ccc6c(=O)cc(-c7ccccc7)oc6c5)nn4)cc3)cc(=O)c2c1 | 54
19 | C#CCN(CC#C)Cc1ccccc1 | 81
20 | O=C(/C=C/c1ccc(OCCCCc2cn(CCOCCOCCOc3ccc(-c4cc(=O)c5ccccc5o4)cc3)nn2)cc1)c1ccc(F)cc1O | 55

Row | SMILES | Survival [%]
21 | CN(CCN(C)Cc1cn(CCOCCOCCOc2ccc(-c3cc(=O)c4ccccc4o3)cc2)nn1)Cc1cn(CCOCCOCCOc2ccc(-c3cc(=O)c4ccccc4o3)cc2)nn1 | 71
22 | Cc1ccc(C(=O)/C=C/c2ccc(OCCCCc3cn(CCOCCOc4ccc(-c5cc(=O)c6ccccc6o5)cc4)nn3)cc2)c(O)c1 | 57
23 | COc1cccc(COc2c(-c3ccc(OCCOCCn4cc(CNc5ccccc5)nn4)cc3)oc3ccccc3c2=O)c1 | 89
24 | CCc1ccc(O)c(C(=O)/C=C/c2ccc(OCCCCc3cn(CCOCCOc4ccc(-c5oc6ccccc6c(=O)c5OCc5cccc(OC)c5)cc4)nn3)cc2)c1 | 76
25 | O=c1cc(-c2ccc(OCCOCCn3cc(CNc4ccccc4)nn3)cc2)oc2ccc(F)cc12 | 81
26 | O=c1[nH]c(-c2ccc(OCCCc3cn(CCOCCOc4ccc(-c5cc(=O)c6cc(F)ccc6o5)cc4)nn3)cc2)nc2ccccc12 | 76
27 | COc1cccc(COc2c(-c3ccc(OCCOCCn4cc(-c5ccc(-c6cn(CCOCCOc7ccc(-c8oc9ccccc9c(=O)c8OCc8cccc(OC)c8)cc7)nn6)cc5)nn4)cc3)oc3ccccc3c2=O)c1 | 88
28 | O=C1c2ccccc2C(=O)N1CCc1cn(CCOCCOc2cccc(-c3oc4ccccc4c(=O)c3OCc3ccccc3)c2)nn1 | 62
29 | O=c1cc(-c2ccccc2)oc2cc(OCCCc3cn(CCOCCOc4ccc(-c5oc6ccccc6c(=O)c5OCc5ccccc5)cc4)nn3)ccc12 | 51
30 | COc1cccc(COc2c(-c3ccc(OCCOCCn4cc(CCCCOc5ccc(-c6cc(=O)c7cc(C)ccc7o6)cc5)nn4)cc3)oc3ccccc3c2=O)c1 | 78
31 | O=c1cc(-c2ccccc2)oc2cc(OCCCCc3cn(CCOCCOCCOc4ccc(-c5oc6ccccc6c(=O)c5OCc5ccccc5)cc4)nn3)ccc12 | 63
32 | COCOc1cc(OCc2ccccc2)c2c(=O)cc(-c3ccc(OCCCc4cn(CCOCCOCCOc5ccc6c(=O)cc(-c7ccccc7)oc6c5)nn4)cc3)oc2c1 | 76
33 | COc1cccc(COc2c(-c3ccc(OCCOCCN=[N+]=[N-])cc3)oc3ccccc3c2=O)c1 | 57
34 | O=c1cc(-c2ccc(OCCCc3cn(CCOCCOc4cccc(-c5oc6ccccc6c(=O)c5OCc5ccccc5)c4)nn3)cc2)oc2ccc(F)cc12 | 79
35 | COc1cccc(COc2c(-c3ccc(OCCCCc4cn(CCOCCOCCOc5ccc(-c6cc(=O)c7cc(F)ccc7o6)cc5)nn4)cc3)oc3ccccc3c2=O)c1 | 60
36 | CCc1ccc(O)c(C(=O)/C=C/c2ccc(OCCCCc3cn(CCOCCOCCOc4ccc(-c5oc6ccccc6c(=O)c5OCc5ccccc5)cc4)nn3)cc2)c1 | 77
37 | COCOc1cc(OCc2ccccc2)c2c(=O)cc(-c3ccc(OCCCc4cn(CCOCCOCCOc5ccc(-c6oc7ccccc7c(=O)c6OCc6ccccc6)cc5)nn4)cc3)oc2c1 | 89
38 | O=c1cc(-c2ccc(OCCOCCn3cc(-c4ccc(-c5cn(CCOCCOc6ccc(-c7cc(=O)c8ccccc8o7)cc6)nn5)cc4)nn3)cc2)oc2ccccc12 | 81
39 | C#CCCCCOc1ccc(/C=C/C(=O)c2cc(C)ccc2O)cc1 | 100
40 | O=c1c(OCc2ccccc2)c(-c2ccc(OCCOCCOCCn3cc(CN(Cc4cn(CCOCCOCCOc5ccc(-c6oc7ccccc7c(=O)c6OCc6ccccc6)cc5)nn4)Cc4cn(CCOCCOCCOc5ccc(-c6oc7ccccc7c(=O)c6OCc6ccccc6)cc5)nn4)nn3)cc2)oc2ccccc12 | 81

Row | SMILES | Survival [%]
41 | COc1cccc(COc2c(-c3ccc(OCCOCCn4cc(CCCOc5ccc(-c6cc(=O)c7ccc(F)cc7o6)cc5)nn4)cc3)oc3ccccc3c2=O)c1 | 61
42 | O=c1cc(-c2ccccc2)oc2c(OCCn3cc(CNc4ccccc4)nn3)cccc12 | 85
43 | O=c1c(OCc2ccccc2)c(-c2ccc(OCCOCCOCCn3cc(CN(Cc4ccccc4)Cc4cn(CCOCCOCCOc5ccc(-c6oc7ccccc7c(=O)c6OCc6ccccc6)cc5)nn4)nn3)cc2)oc2ccccc12 | 87
44 | O=C(/C=C/c1ccc(OCCCCc2cn(CCOCCOCCOc3ccc(-c4cc(=O)c5cc(F)ccc5o4)cc3)nn2)cc1)c1ccc(F)cc1O | 53
45 | CN(CCN(C)Cc1cn(CCOCCOc2ccc3oc(-c4ccccc4)cc(=O)c3c2)nn1)Cc1cn(CCOCCOc2ccc3c(=O)cc(-c4ccccc4)oc3c2)nn1 | 99
46 | O=Cc1ccc(OCCCCc2cn(CCOCCOc3ccc(-c4cc(=O)c5ccccc5o4)cc3)nn2)cc1 | 75
47 | O=c1cc(-c2ccc(OCCOCCOCCn3cc(CN(Cc4cn(CCOCCOCCOc5ccc(-c6cc(=O)c7ccccc7o6)cc5)nn4)Cc4cn(CCOCCOCCOc5ccc(-c6cc(=O)c7ccccc7o6)cc5)nn4)nn3)cc2)oc2ccccc12 | 77
48 | Cc1ccc2oc(-c3ccc(OCCCCc4cn(CCOCCOc5cccc(-c6oc7ccccc7c(=O)c6OCc6ccccc6)c5)nn4)cc3)cc(=O)c2c1 | 55
49 | O=c1[nH]c(-c2ccc(OCCCc3cn(CCOCCOc4ccc(-c5oc6ccccc6c(=O)c5OCc5ccccc5)cc4)nn3)cc2)nc2ccccc12 | 64
50 | Cc1ccc2oc(-c3ccc(OCCOCCOCCn4cc(CCCCOc5ccc6c(=O)cc(-c7ccccc7)oc6c5)nn4)cc3)cc(=O)c2c1 | 51
51 | O=c1cc(-c2ccccc2)oc2cc(OCCOCc3cn(CCOCCOc4cccc(-c5oc6ccccc6c(=O)c5OCc5ccccc5)c4)nn3)ccc12 | 77
52 | O=c1cc(-c2ccccc2)oc2cc(OCCOCCn3cc(CN4CCN(Cc5cn(CCOCCOc6ccc7oc(-c8ccccc8)cc(=O)c7c6)nn5)CC4)nn3)ccc12 | 99
53 | CCc1ccc(O)c(C(=O)/C=C/c2ccc(OCCCCc3cn(CCOCCOc4cccc(-c5oc6ccccc6c(=O)c5OCc5ccccc5)c4)nn3)cc2)c1 | 85
54 | O=c1cc(-c2ccc(OCCOCCOCCn3cc(-c4cccc(-c5cn(CCOCCOCCOc6ccc(-c7cc(=O)c8cc(F)ccc8o7)cc6)nn5)c4)nn3)cc2)oc2ccc(F)cc12 | 72
55 | O=C(/C=C/c1ccc(OCCCCc2cn(CCOCCOCCOc3ccc(-c4oc5ccccc5c(=O)c4OCc4ccccc4)cc3)nn2)cc1)c1ccccc1O | 61
56 | CCc1ccc(O)c(C(=O)/C=C/c2ccc(OCCCCc3cn(CCOCCOc4ccc(-c5oc6ccccc6c(=O)c5OCc5ccccc5)cc4)nn3)cc2)c1 | 69
57 | Cc1ccc(O)c(C(=O)/C=C/c2ccc(OCCCCc3cn(CCOCCOCCOc4ccc(-c5oc6ccccc6c(=O)c5OCc5ccccc5)cc4)nn3)cc2)c1 | 76
58 | O=c1cc(-c2ccccc2)oc2cc(OCCn3cc(-c4ccc(-c5cn(CCOc6ccc7occ(-c8ccccc8)c(=O)c7c6)nn5)cc4)nn3)ccc12 | 87
59 | O=c1cc(-c2ccccc2)oc2cc(OCCCc3cn(CCOCCOCCOc4ccc(-c5oc6ccccc6c(=O)c5OCc5ccccc5)cc4)nn3)ccc12 | 63
